Reference: ChEMBL document CHEMBL4513216, “Probing the Open Global Health Chemical Diversity Library for Multistage-Active Starting Points for Next-Generation Antimalarials” (ACS Infect Dis, 2020)

assay: Toxicity liver stage against HepG2, at 10uM; format: cell-based; design: test concentration 10 uM, cell line HepG2-A16-CD81EGFP; details: human, HepG2-A16-CD81EGFP cells; read-out: INHIBITION
Outline: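 Uninfected HepG2-A16-CD81EGFP cells, 3 × 10^3 per well, 1536-well, plated on prespotted compound at 10 μM final, parasite-free screening media added to match infected plates; puromycin 10 μM positive, DMSO 0.5% negative; run in parallel with 48 h PbLuc assay at 37 °C, 5% CO2; viability by CellTiter-Glo luminescence, normalized to controls.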

Structure (SMILES) | cytotoxicity at 10 µM
O=C(CNC(=O)c1ccccc1F)NCc1ccccn1 | -0.575%
Fc1ccccc1-c1noc2c1CN(CCN1CCOCC1)CC2 | 0.0119%
CC(C)c1cc(NC(=O)c2ccc([S+]([O-])C(C)C)cc2)[nH]n1 (stereo not given) | -7.52%
O=C(CSC1=NS(=O)(=O)c2cc(F)ccc2N1)Nc1ccc(Cl)cc1 | 8.93%
O=C(NCCN1CCCCCC1)c1coc(COc2ccc(F)cc2)n1 | -4.07%
Fc1ccc2[nH]c(C3CCCN3CCCn3cccn3)nc2c1 (stereo not given) | 0.154%
Cn1cc(C(=O)NCc2cn3c(n2)CN(CC2CCCC2)CC3)cn1 | 7.17%
Cc1nc(-c2cnn(C)c2)nc2c1CN(C(=O)c1cccnc1)CC2 | 2.68%
CN(C)Cc1cccc(-c2cccnc2C(=O)NCc2cn(C)cn2)c1 | 4.09%
Cc1nc(COC[C@@H]2CC[C@H]3NCC[C@H]3O2)cs1 | -3.15%
O=C(CCC(=O)Nc1nnc(C2CCCCC2)s1)NCC1CCCO1 (stereo not given) | -7.7%
CN(C)C(=O)C1CCCN1CCCNC(=O)c1ccccc1F (stereo not given) | -20.2%
COc1ncccc1NC(=O)C1CCOCC1 | -29.8%
c1ccc(OCCCn2ccnc2-c2cn(C3CCNCC3)nn2)cc1 | -18.1%
COC(=O)[C@@H]1Cc2ncn(C)c2CN1S(=O)(=O)Cc1ccccc1 | -0.861%
O=C(c1ccc(C2CCCO2)s1)N1CCOCC1 (stereo not given) | 10.3%
O=S(=O)(NCc1cccnc1OC1CCCC1)N1CCCCC1 | -3.82%
NC(=O)CCSc1n[nH]c(-c2ccc3c(c2)CCC3)n1 | -0.302%
CCOCc1cnc2n1CCN(Cc1cccs1)C2C (stereo not given) | 11.3%
CN(C)c1ccc(C(=O)N(Cc2ccncc2)CC2CCCO2)nn1 (stereo not given) | 14.2%
CC(Nc1ccn(CCS(C)(=O)=O)n1)c1ccc(C#N)cc1 (stereo not given) | 8.64%
NC(=O)C1CCN(CCc2ccc(NC(=O)C3CCC3)cc2)CC1 | -3.86%

Structure (SMILES) | cytotoxicity at 10 µM
O=S(=O)(c1ccc(N2CCCCC2)c2nonc12)N1CCCCC1 | 6.74%
COc1ccccc1CN1CC(OC)CN(C(=O)CC(C)C)CC1=O (stereo not given) | -3.3%
Cc1ccc2c(c1)c(CNC(=O)C1CC(=O)N(CCN(C)C)C1)nn2C (stereo not given) | 1.66%
CCS(=O)(=O)CC(=O)Nc1ccc2oc(C3CC3)nc2c1 | -5.4%
Clc1cnccc1N1CCC(OC2CCOCC2)CC1 | -0.439%
Cc1ccc(CN2C[C@@H](N(C)C)[C@H]3OCCC[C@H]32)o1 | -136%
COc1ccc(C(=O)NC2CC2)c(OC2CCN(CC3CC3)CC2)c1 | -1.47%
CCn1nc2c(cc1=O)CN(CCCN1CCCC1=O)CC2 | -13.9%
O=C(c1cnccn1)N1C[C@H]2CC[C@@H](C1)N(C(=O)CCc1ccsc1)C2 | 3.24%
Cc1nocc1C(=O)N1CCc2c(CN(C)C(C)C)n[nH]c2C1 | -12.3%
CCOc1ccccc1C(CC(=O)N(C)C)NC(C)=O (stereo not given) | -4.67%
O=C(CN1CCCC(c2ccn[nH]2)C1)Nc1nc2c(s1)CCCC2 (stereo not given) | -43.3%
CCOCCN1CCN(CC(=O)N2CCCC2)CC1CC (stereo not given) | -2.47%
CN(C)[C@H]1CCN(c2nc(C(C)(C)C)nc3c2cnn3C)C1 | -6.12%
CN1C(=O)C(c2cccnc2)CC12CCN(C(=O)c1cccn1C)CC2 (stereo not given) | -16.4%
COc1ncccc1NC(=O)NC1CCOc2ccccc21 (stereo not given) | -7.62%
CCN(CC)CCNC(=O)c1ccn(COc2cc(C)cc(C)c2)n1 | 4.36%
COc1c(CNC2CCc3cc(Cl)ccc32)c(C)nn1C (stereo not given) | 5.64%
CS(=O)(=O)N1C[C@H](C(=O)Nc2cccnc2)[C@@H]2CCO[C@@H]2C1 | -104%
Cc1cncc(C(=O)N2C[C@H]3CCC[C@@]3(COc3ccccn3)C2)c1 | 1.08%
c1nc(CCC2CCCN2)cc(N2CCCOCC2)n1 (stereo not given) | 3.91%
N#Cc1cn(C2CC2)c(=O)n(CC(O)c2ccccc2C(F)(F)F)c1=O (stereo not given) | -4.22%

Structure (SMILES) | cytotoxicity at 10 µM
N[C@H]1CN(C(=O)c2ccc(Cl)cc2O)C[C@@H]1C1CC1 | -44.7%
CCCS(=O)(=O)N1CCn2cc(CNc3ccccn3)nc2C1 | 9.1%
O=C(c1ccno1)N1CCO[C@]2(CCC[C@@H]2COCc2ccncc2)C1 | 10.2%
CC1(c2ccccc2)CCC(=O)N(CCN2CCOC2=O)C1 (stereo not given) | 3.37%
COCCN(C(=O)c1nc(-c2ccco2)sc1C)C1CC1 | -8.96%
COc1cc(C)sc1C(=O)NCCC(=O)N(C)c1ccccc1 | -1.41%
CCn1cc(Cn2cc(-c3cccc(C(C)N(C)C)c3)nn2)cn1 (stereo not given) | -6.97%
CC(C)CN1CCOC[C@H](Oc2ccc(S(C)(=O)=O)cc2)C1 | -1.67%
O=C(NCc1cccc(Cl)c1)C1=NOC2(CCNC2)C1 (stereo not given) | -0.0606%
Cc1nn(C)cc1-c1nn2c(C(F)(F)F)nnc2s1 | 2.48%
O=C(NCC1CC1)[C@H]1C[C@H]2OCC[C@H]2N(CCc2ccccc2)C1 | 3.86%
Cc1nccn1C1CCCN(C(=O)c2cc3c(F)cccc3[nH]2)C1 (stereo not given) | 5.32%
CCC1CN(Cc2nnc(C3CC3)o2)CCN1CCOC (stereo not given) | 3.13%
CC1(C(=O)N2CCN(C3CCCC3)CC2)CNCCO1 (stereo not given) | 6.26%
Cc1ocnc1C(=O)Nc1ccc(-c2nnc(N(C)C)o2)cc1 | 5.49%
CCOC1Sc2nnc(C)n2N=C1c1ccc(Br)cc1 (stereo not given) | -2.92%
CC(C)NC(=O)NC(=O)C(C)N1CCN(C2CCN(C(C)C)CC2)CC1 (stereo not given) | -15.5%
CN1C(=O)C2(CCN(C(=O)c3cccnc3)CC2)c2cccc(F)c21 | -1.06%
NC(=O)c1ccc(N2CCCCC2)c(NC(=O)c2ccc(F)cc2F)c1 | -0.0472%
Cc1noc([C@@H]2C[C@H]3OCC[C@H]3N(S(=O)(=O)c3cccnc3)C2)n1 | -12.5%
N#Cc1cccc(CN2CCCC2c2ccc[nH]2)c1 (stereo not given) | -11.9%
COc1ccc(CN2CCC3(CC(=O)N(c4cccc(F)c4)C3)C2)cc1 (stereo not given) | -137%

Structure (SMILES) | cytotoxicity at 10 µM
Cn1c(CCCNC(=O)Nc2cn[nH]c2)nc2ccccc21 | 21.9%
CN1CC(c2ccccc2)CC12CCN(C(=O)c1ccc(F)cc1)CC2 (stereo not given) | -12.1%
CCN1CCn2cc(CNC(=O)c3cnn(C)c3)nc2C1 | 8.88%
Cc1nc(CN(C)C2CCN(CCc3ccc4c(c3)CCO4)C2)no1 (stereo not given) | -12%
CCN(Cc1ccccc1)C(=O)CCN1C[C@@H](C(=O)O)[C@H](C2CC2)C1 | 6.94%
COc1cc(Cl)c(C)cc1-n1nnc(C(=O)O)c1-c1ccncc1 | 4.74%
COCC(C)(O)CNC(=O)Nc1cccc(OC)c1OC (stereo not given) | -2.75%
O=C(Nc1cccs1)N1CC(c2nc(C3CC3)no2)C1 | -0.921%
Cc1cc(NC(=O)CN2CCn3c(C)nnc3C2)no1 | -3.82%
CC(C)c1cc(C(=O)N2CCc3nc(C4CCCN4)ncc3C2)cs1 (stereo not given) | -16.5%
CC(C)CN1CC(C(=O)N(C)CCc2cn[nH]c2)CC1=O (stereo not given) | -4.1%
CCn1nc(C)c2nc(C(C)C)nc(N3CCOCC3)c21 | 2.88%
CN1CCC(c2cc(C(F)(F)F)n3ccnc3n2)CC1 | -9.6%
O=C(c1ccccc1F)N1CCN(CCCn2cncn2)CC1 | 2.99%
O=c1cc(-c2cccnc2)nc(-c2ccc(CN3CC[C@@H](O)C3)cc2)[nH]1 | 2.89%
CC(=O)N1CCCC2(CCN(C(=O)c3nccnc3N)CC2)C1 | 3.47%
O=C(C1CCC1)N1CCOc2cccc(F)c21 | 0.877%
CCN(C)S(=O)(=O)NCC1CCN(Cc2ccccc2F)C1 (stereo not given) | -2.48%
c1cc(C[C@H]2[C@H](N3CCOCC3)CCN2Cc2ccoc2)ccn1 | 10.2%
CC(C)Oc1ncccc1CNC(=O)N1CCSCC1 | -11.8%
Cc1cc(N2CCOCC2)ccc1NC(C)c1nc(C(C)C)no1 (stereo not given) | -12.3%
Cn1c(=O)[nH]c(=O)c2c1nc1n2CC(c2ccc(Cl)cc2)O1 (stereo not given) | -176%

Structure (SMILES) | cytotoxicity at 10 µM
Cc1cc(C)n(CC2CN(Cc3cc(C)on3)CCO2)n1 (stereo not given) | -9.71%
CC(C)N1CCN(c2ccc3ccc(C(=O)NC4CCCC4)cn23)CC1 | 1.26%
Cc1cnc(CNC(=O)CC2CCc3ccccc32)cn1 (stereo not given) | -0.862%
CCO[C@H]1CN(CC2CC2)[C@@H]2CCCO[C@H]12 | -105%
Cc1noc([C@@H]2CC[C@@H]3[C@@H](CCN3c3nnc(C)s3)O2)n1 | 9.28%
c1cn(Cc2nnc(C3CCN(C4CCOCC4)CC3)n2C2CC2)cn1 | 0.442%
Cc1ncccc1OC1(C(=O)NCCCN2CCOCC2)CCNCC1 | -10.8%
CC(C)c1nc(CN2CCN(CC(O)c3ccccc3)CC2)no1 (stereo not given) | -3.6%
CC(C#N)CSc1ccccc1NCC(=O)Nc1ccccc1 (stereo not given) | 6.24%
CCOCCn1nc(C)cc1C(=O)N1CC[C@](C)(O)[C@H](C)C1 | -6.34%
Cc1cnn(CC2CCCCN2c2ncnc3ccccc23)c1 (stereo not given) | 8.24%
O=C(Cn1ncc2ccccc21)Nc1ccnn1CC1CCOC1 (stereo not given) | 3.03%
Cc1ccccc1SCC(=O)NC1CCC(n2cnnc2)CC1 (stereo not given) | -48%
CC1(C)O[C@@](C)([C@H]2CC3(CCN(c4cnccn4)CC3)CO2)CC[C@@H]1O | 5.53%
Cc1cccc(CN2CCc3ncnc(C4CC4)c3CC2)n1 | -158%
Cc1nc(O)ccc1C(=O)NCc1ncccc1F | 7.97%
COc1ccc2nnc(CCC(=O)NCc3cccn3C)n2n1 | -10.1%
COCCn1ccc(NC(=O)CNC(=O)CC(C)(C)C)n1 | 17.3%
Cn1ccnc1C1(O)CCN(C(=O)CCc2ccccc2)CC1 | 1.37%
CCCc1nc(Cn2c(=O)n(C)c3ccccc32)no1 | -43%
COc1ccc(C(CNS(=O)(=O)c2cn(C)nc2C)N2CCCC2)cc1 (stereo not given) | 4.11%
CC(=O)NC1CCCN(C(=O)NCc2ccc(-n3cccn3)cc2)C1 (stereo not given) | -11.8%
